Measured values reported in ChEMBL document CHEMBL4813947, “New dual ATP-competitive inhibitors of bacterial DNA gyrase and topoisomerase IV active against ESKAPE pathogens” (Eur J Med Chem, 2021).
In brackets after ≈: the same amount, converted by molar mass.

Tests used:
[1] = Genotoxicity in CHO-K1 cells upto 62 uM by in presence of rat liver S9 fraction invitro micronucleus test; assay type: subcellular, Cricetulus griseus; details: chinese hamster
[2] = Drug metabolism in rat liver S9 fraction assessed as direct glucuronide conjugate; assay type: ADME, subcellular
[3] = test system: human topoisomerase 2alpha; assay: Selectivity ratio of IC50 for inhibition of human topoisomerase 2alpha to IC50 for inhibition of Escherichia coli topoisomerase IV; assay type: toxicity; details: read-out: Ratio IC50
DNA gyrase [4] = target: DNA gyrase (Escherichia coli, UniProt P0AES4+P0AES6); assay: Inhibition of Escherichia coli DNA gyrase assessed as reduction in supercoiling of relaxed pNO1 DNA measured after 30 mins by fluorescence assay
[5] = Drug metabolism in rat liver S9 fraction assessed as hydroxylated benzothiazole ring metabolite; assay type: ADME, subcellular
Staphylococcus aureus [6] = assay: Antibacterial activity against vancomycin-resistant wild type Staphylococcus aureus ATCC 700699 assessed as inhibition of bacterial growth by CLSI protocol based broth microdilution assay; assay type: functional
Summary of the method: (§1)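 Minimum inhibitory concentration by standard serial broth microdilution following CLSI guidelines. Medium was MHBII broth (22 g/L powder: beef extract, casein acid hydrolysate, starch), with MHBII agar (14 g agar per L broth). Where noted, assayed without and with efflux pump substrate phenylalanine-arginine β-naphthylamide (PAβN).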

[7] = Ratio of genotoxicity in CHO-K1 cells by invitro micronucleus test to MIC for vancomycin-resistant Staphylococcus aureus ATCC 700699; assay type: toxicity, cell-based; details: hamster
[8] = test system: human topoisomerase 2alpha; assay: Selectivity ratio of IC50 for inhibition of human topoisomerase 2alpha to IC50 for inhibition of Escherichia coli DNA gyrase; assay type: toxicity; details: read-out: Ratio IC50
Escherichia coli [9] = assay: Ratio of MIC for Escherichia coli MG1655 harboring GyrB R136C mutant in presence of efflux pump inhibitor PAbetaN to MIC for wild type Escherichia coli MG1655 in presence of efflux pump inhibitor PAbetaN; assay type: functional
Staphylococcus aureus [10] = assay: Ratio of MIC for vancomycin-resistant Staphylococcus aureus ATCC 700699 harboring GyrB […] mutant to MIC for vancomycin-resistant wild type Staphylococcus aureus ATCC 700699; assay type: functional
[11] = Ratio of genotoxicity in CHO-K1 cells in presence of rat liver S9 fraction by invitro micronucleus test to MIC for Enterococcus faecalis ATCC 29212; assay type: toxicity, cell-based; details: CHO-K1 cells with rat liver S9 fraction
[12] = Inhibition of Staphylococcus aureus topoisomerase assessed as reduction in relaxation of supercoiled pNO1 DNA measured after 30 mins by fluorescence assay
Summary of the method: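 Enzyme run per an earlier-reported procedure; IC50 fitted from seven inhibitor concentrations, mean of three independent measurements.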

Acinetobacter baumannii [13] = assay: Antibacterial activity against clinical isolate ciprofloxacin resistance Acinetobacter baumannii ATCC BAA-1605 assessed as inhibition of bacterial growth by CLSI protocol based broth microdilution assay; assay type: functional; summary of the method: as §1
Escherichia coli [14] = assay: Antibacterial activity against clinical isolate ciprofloxacin resistance Escherichia coli 31995 assessed as inhibition of bacterial growth by CLSI protocol based broth microdilution assay; assay type: functional; summary of the method: as §1
Staphylococcus aureus [15] = assay: Ratio of MIC for methicillin-resistant Staphylococcus aureus ATCC 43300 harboring GyrB T173A mutant to MIC for methicillin-resistant wild type Staphylococcus aureus ATCC 43300; assay type: functional
Staphylococcus aureus [16] = assay: Antibacterial activity against methicillin-resistant wild type Staphylococcus aureus ATCC 43300 assessed as inhibition of bacterial growth by CLSI protocol based broth microdilution assay; assay type: functional; summary of the method: as §1
Staphylococcus aureus [17] = assay: Antibacterial activity against vancomycin-resistant Staphylococcus aureus ATCC 700699 harboring GyrB R144I mutant assessed as inhibition of bacterial growth by CLSI protocol based broth microdilution assay; assay type: functional; summary of the method: as §1
Escherichia coli [18] = assay: Antibacterial activity against Escherichia coli ATCC 25922 assessed as inhibition of bacterial growth by CLSI protocol based broth microdilution assay; assay type: functional
[19] = Genotoxicity in CHO-K1 cells upto 16 uM by invitro micronucleus test; assay type: cell-based, Cricetulus griseus; details: chinese hamster
Staphylococcus aureus [20] = assay: Antibacterial activity against methicillin-resistant Staphylococcus aureus ATCC 43300 harboring GyrB R144I mutant assessed as inhibition of bacterial growth by CLSI protocol based broth microdilution assay; assay type: functional; summary of the method: as §1
[21] = Ratio of genotoxicity in CHO-K1 cells by invitro micronucleus test to MIC for methicillin-resistant wild type Staphylococcus aureus ATCC 43300; assay type: toxicity, cell-based; details: hamster
Staphylococcus aureus [22] = assay: Antibacterial activity against methicillin-resistant Staphylococcus aureus ATCC 43300 assessed as inhibition of bacterial growth by CLSI protocol based broth microdilution assay; assay type: functional; summary of the method: as §1
[23] = Ratio of genotoxicity in CHO-K1 cells in presence of rat liver S9 fraction by invitro micronucleus test to MIC for vancomycin-resistant Staphylococcus aureus ATCC 700699; assay type: toxicity, cell-based; details: CHO-K1 cells with rat liver S9 fraction
Acinetobacter baumannii [24] = assay: Antibacterial activity against Acinetobacter baumannii ATCC 17978 assessed as inhibition of bacterial growth by CLSI protocol based broth microdilution assay; assay type: functional
Escherichia coli [25] = assay: Antibacterial activity against clinical isolate ciprofloxacin resistance Escherichia coli 31859 assessed as inhibition of bacterial growth by CLSI protocol based broth microdilution assay; assay type: functional; summary of the method: as §1
Staphylococcus aureus [26] = assay: Ratio of MIC for methicillin-resistant Staphylococcus aureus ATCC 43300 harboring GyrB R144I mutant to MIC for methicillin-resistant wild type Staphylococcus aureus ATCC 43300; assay type: functional
Pseudomonas aeruginosa = assay: Antibacterial activity against Pseudomonas aeruginosa 19488 assessed as inhibition of bacterial growth by CLSI protocol based broth microdilution assay; assay type: functional
Enterococcus faecalis = assay: Antibacterial activity against Enterococcus faecalis ATCC 29212 assessed as inhibition of bacterial growth by CLSI protocol based broth microdilution assay; assay type: functional
MCF7 = assay: Cytotoxicity against human MCF-7 cells upto 100 uM by lactate dehydrogenase assay; assay type: cell-based
Summary of the method: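 HepG2 or MCF-7 cells grown in EMEM with 2 mM L-glutamine, penicillin/streptomycin, 10% FBS at 37 °C, 5% CO2; LDH release kit per manufacturer, test concentrations up to 100 µM.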

Klebsiella pneumoniae = assay: Antibacterial activity against Klebsiella pneumoniae ATCC 10031 assessed as inhibition of bacterial growth by CLSI protocol based broth microdilution assay; assay type: functional
DNA gyrase [27] = target: DNA gyrase (Staphylococcus aureus, UniProt P0A0K8+P20831); assay: Inhibition of Staphylococcus aureus DNA gyrase assessed reduction in supercoiling of relaxed pNO1 DNA measured after 30 mins by fluorescence assay
[28] = Ratio of genotoxicity in CHO-K1 cells by invitro micronucleus test to MIC for Enterococcus faecalis ATCC 29212; assay type: toxicity, cell-based; details: hamster
Staphylococcus aureus [29] = assay: Antibacterial activity against methicillin-resistant Staphylococcus aureus ATCC 43300 harboring GyrB T173A mutant assessed as inhibition of bacterial growth by CLSI protocol based broth microdilution assay; assay type: functional; summary of the method: as §1
[30] = test system: human topoisomerase 2alpha; assay: Selectivity ratio of IC50 for inhibition of human topoisomerase 2alpha to IC50 for inhibition of Staphylococcus aureus topoisomerase IV; assay type: toxicity; details: read-out: Ratio IC50

Cc1[nH]c(C(=O)Nc2nc3c(OCc4ccsc4)cc(C(=O)O)cc3s2)c(Cl)c1Cl
Activity [1]: Non-Toxic | Drug metabolism [2]: Metabolite_Detected | selectivity ratio [3]: 13 | IC50 (DNA gyrase [4]): < 10 nM | Drug metabolism [5]: Metabolite_Detected | MIC (Staphylococcus aureus [6]): 0.0313 µg/mL (≈ 0.0649 µM) | selectivity ratio [7]: 247 | selectivity ratio [8]: 450 | Ratio (Escherichia coli [9]): 8 | Ratio (Staphylococcus aureus [10]): 2 | selectivity ratio [11]: 1920 | IC50 [12]: 84 nM | MIC (Acinetobacter baumannii [13]): 0.5 µg/mL (≈ 1.04 µM) | MIC (Escherichia coli [14]): 2 µg/mL (≈ 4.15 µM) | Ratio (Staphylococcus aureus [15]): 2 | MIC (Staphylococcus aureus [16]): 0.0625 µg/mL (≈ 0.13 µM) | MIC (Staphylococcus aureus [17]): 0.0625 µg/mL (≈ 0.13 µM) | MIC (Escherichia coli [18]): 4 µg/mL (≈ 8.29 µM) | Activity [19]: Non-Toxic | MIC (Staphylococcus aureus [20]): 0.25 µg/mL (≈ 0.518 µM) | selectivity ratio [21]: 123 | MIC (Staphylococcus aureus [22]): 0.0625 µg/mL (≈ 0.13 µM) | selectivity ratio [23]: 957 | MIC (Acinetobacter baumannii [24]): 1 µg/mL (≈ 2.07 µM) | MIC (Escherichia coli [25]): 2 µg/mL (≈ 4.15 µM) | Ratio (Staphylococcus aureus [26]): 4 | MIC (Pseudomonas aeruginosa): 16 µg/mL (≈ 33.2 µM) | MIC (Enterococcus faecalis): 0.0156 µg/mL (≈ 0.0323 µM) | Activity (MCF7): Non-Toxic | MIC (Klebsiella pneumoniae): 2 µg/mL (≈ 4.15 µM) | IC50 (DNA gyrase [27]): < 10 nM | selectivity ratio [28]: 495 | MIC (Staphylococcus aureus [29]): 0.125 µg/mL (≈ 0.259 µM) | selectivity ratio [30]: 54
